In ChEMBL document CHEMBL1799926, “Applying the pro-drug approach to afford highly bioavailable antagonists of P2Y(14)” (Bioorg Med Chem Lett, 2011):

Legend:
Albumin = Albumin (Homo sapiens, UniProt P02768); experiment: Binding affinity to 4.5 % human serum albumin
[1] = Binding affinity to chimpanzee P2Y14 receptor; design: species or system Pan troglodytes
[2] = Clearance in mouse at 75 mg/kg, po bid; format: ADME, organism-based; design: dose 75 mg/kg, route oral; details: in vivo
[3] = Binding affinity to chimpanzee P2Y14 receptor in presence of 2% human serum albumin; design: species or system Pan troglodytes
[4] = Half life in mouse at 75 mg/kg, po bid; format: ADME, organism-based; design: dose 75 mg/kg, route oral; details: in vivo
[5] = Oral bioavailability in mouse at 75 mg/kg bid; format: ADME, organism-based; details: in vivo
[6] = Metabolic stability in whole blood after 1 hr
Mus musculus = experiment: (§1) AUC in mouse at 50 mg/kg, po after 24 hrs; format: ADME, organism-based, Plasma; design: time < 24 hr, dose 50 mg/kg, route oral; details: in vivo, 24 h
Outline: (§2)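 Mice dosed orally at 50 mg/kg in 0.25% methocel. Plasma levels of the parent zwitterion were measured for both the parent and the ester prodrugs, giving AUC, 24 h concentration and clearance. For prodrugs, bioavailability is expressed as virtual F, based on parent-drug exposure.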

[7] = Oral bioavailability in mouse at 50 mg/kg; format: ADME, organism-based; details: in vivo; outline: as §2
[8] = Plasma concentration in mouse at 50 mg/kg, po after 24 hrs; format: ADME, organism-based; design: dose 50 mg/kg, route oral; outline: as §2
[9] = as §1; format: ADME, organism-based, Plasma; design: time < 24 hr, dose 50 mg/kg, route oral; details: plasma; outline: as §2

Chain of Albumin (P02768 whole entry): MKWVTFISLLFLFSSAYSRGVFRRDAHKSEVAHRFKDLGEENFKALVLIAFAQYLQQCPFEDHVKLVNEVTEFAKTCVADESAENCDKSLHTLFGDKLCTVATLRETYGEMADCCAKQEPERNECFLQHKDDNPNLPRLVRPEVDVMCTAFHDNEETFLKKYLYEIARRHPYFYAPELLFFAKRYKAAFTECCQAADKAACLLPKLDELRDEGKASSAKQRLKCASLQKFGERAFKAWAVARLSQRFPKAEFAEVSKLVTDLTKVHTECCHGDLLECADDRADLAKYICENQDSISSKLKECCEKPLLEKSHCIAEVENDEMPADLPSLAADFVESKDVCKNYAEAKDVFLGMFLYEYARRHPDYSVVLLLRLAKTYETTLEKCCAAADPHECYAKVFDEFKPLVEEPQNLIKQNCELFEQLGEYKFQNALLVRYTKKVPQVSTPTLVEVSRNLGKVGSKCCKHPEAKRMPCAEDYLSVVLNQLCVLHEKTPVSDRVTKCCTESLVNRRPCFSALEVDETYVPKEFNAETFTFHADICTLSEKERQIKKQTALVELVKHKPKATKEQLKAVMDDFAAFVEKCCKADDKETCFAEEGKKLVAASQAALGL

Row | Ki [1] [nM] | Ki [3] [nM] | Stability [6] | bioavailability [7] [%] | concentration at 24 h [8] [nM] | SMILES | further results
1 | 4 | 1290 | – | – | – | O=C(O)c1cc(-c2ccc([C@@H](O)C(F)F)cc2)c2ccc(-c3ccc(C(F)(F)F)cc3)cc2c1 | Activity (Albumin): > 99%; CL/F [2]: 1.6 mL/min/kg; half-life [4]: 3 h; bioavailability [5]: 67%
2 | – | – | Unstable | – | – | CC(=O)OCOC(=O)c1cc(-c2ccc(C3CCNCC3)cc2)c2ccc(-c3ccc(C(F)(F)F)cc3)cc2c1 | –
3 | 1.9 | 35 | – | 5 | 680 | O=C(O)c1cc(-c2ccc(C3CCNCC3)cc2)c2ccc(-c3ccc(C(F)(F)F)cc3)cc2c1 [PPTN] | AUC at 24 h [9]: 23 µM·h

Second part, the molecule before the results:

Row | SMILES | Ki [1] [nM] | Ki [3] [nM] | Stability [6] | bioavailability [7] [%] | concentration at 24 h [8] [nM] | further results
4 | CC(OCC(=O)C(C)C)OC(=O)c1cc(-c2ccc(C3CCNCC3)cc2)c2ccc(-c3ccc(C(F)(F)F)cc3)cc2c1 (stereo not drawn) | – | – | Unstable | – | – | –
5 | CN(C)CCOC(=O)c1cc(-c2ccc(C3CCNCC3)cc2)c2ccc(-c3ccc(C(F)(F)F)cc3)cc2c1 | – | – | Unstable | – | – | –
6 | CN(C)C(=O)COC(=O)c1cc(-c2ccc(C3CCNCC3)cc2)c2ccc(-c3ccc(C(F)(F)F)cc3)cc2c1 | – | – | Unstable | 67 | 2280 | AUC (Mus musculus): 54 µM·h
